Consider 20 molecules from ChEMBL document CHEMBL1140054, “Phosphate prodrugs derived from N-acetylglucosamine have enhanced chondroprotective activity in explant cultures and represent a new lead in antiosteoarthritis drug discovery” (J Med Chem, 2008).

A short description of series [1]: Chondroprotective activity in bovine articular cartilage explant cultures assessed as reduction in IL1-induced glycosaminoglycan release at 0.1 mM after 96 hrs. The series is classed as functional, Bos taurus. The method in brief: (§1)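 Full-depth articular cartilage explants (50-100 mg) from mature bovine metacarpophalangeal joints; equilibrated 48 h in DMEM with 10% FCS, gentamicin, 1% HEPES, then washed in serum-free medium. Cultured in triplicate in serum-free DMEM with or without compound (10-0.1 mM); 10 ng/mL recombinant human IL-1 added to half the wells. After 96 h, media sulfated GAG measured by DMMB dye binding (A525) against shark chondroitin sulfate C standard.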

Series [2] in a line: Chondroprotective activity in bovine articular cartilage explant cultures assessed as reduction in IL1-induced glycosaminoglycan release at 0.1 mM after 96 hrs relative to control. The series is classed as functional, Bos taurus. On the set-up: scale not given: the % may be the effect or the level left. The method in brief:
as §1

Series [3] can be described thus: Cytotoxicity against bovine chondrocytes at 0.1 mM after 96 hrs by MTT cell viability assay. The series is classed as cell-based, Bos taurus. Conditions: cattle, 100 µM. The method in brief: (§2)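 Chondrocytes isolated from mature bovine (>18 months) metacarpophalangeal cartilage by 1 h 0.1% pronase then overnight 0.04% collagenase digestion at 37 °C. Cultured 96 h in serum-free DMEM with gentamicin and 1% HEPES, with or without compound (10-0.1 mM). MTT at final 1 mg/mL for 3 h; formazan dissolved in DMSO and OD read. Viability given as % of untreated cells; n experiments from different cows, in triplicate.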

Series [4] can be described thus: Chondroprotective activity in bovine articular cartilage explant cultures assessed as reduction in IL1-induced glycosaminoglycan release at 1 mM after 96 hrs. The class given is functional, Bos taurus. The method in brief:
as §1

Series [5] is described as follows: Cytotoxicity against bovine chondrocytes at 10 mM after 96 hrs by MTT cell viability assay. The note with it: cattle, 10000 µM. The series is classed as cell-based, Bos taurus. The method in brief:
as §2
(Formazan colour is commonly taken as a measure of viable cells.)

Series [6] in a line: Chondroprotective activity in bovine articular cartilage explant cultures assessed as reduction in IL1-induced glycosaminoglycan release at 10 mM after 96 hrs relative to control. The series is classed as functional, Bos taurus. On the set-up: scale not given: the % may be the effect or the level left. The method in brief: as §1
Series [7] in a line: Chondroprotective activity in bovine articular cartilage explant cultures assessed as reduction in IL1-induced glycosaminoglycan release at 10 mM after 96 hrs. The class given is functional, Bos taurus. The method, boiled down: as §1
Series [8] can be described thus: Chondroprotective activity in bovine articular cartilage explant cultures assessed as reduction in IL1-induced glycosaminoglycan release at 1 mM after 96 hrs relative to control. The series is classed as functional, Bos taurus. More on the design: scale not given: the % may be the effect or the level left. The method in brief: as §1
Series [9] can be described thus: Cytotoxicity against bovine chondrocytes at 1 mM after 96 hrs by MTT cell viability assay. The class given is cell-based, Bos taurus. The note with it: cattle, 1000 µM. The method in brief:
as §2

Take `CCOC(=O)[C@@H](NP(=O)(OC[C@H]1OC(O)[C@H](NC(C)=O)[C@@H](O)[C@@H]1O)Oc1ccc(OC)cc1)C(C)C` (some centres not stated): in series [1], the “fold change (FC)” value is on record as 4.4. Also, the Activity in [2] is on record as -21.1%; in series [3], 94%.
For `COc1ccc(OP(=O)(N[C@@H](CC(C)C)C(=O)OCc2ccccc2)OC[C@H]2OC(O)[C@H](NC(C)=O)[C@@H](O)[C@@H]2O)cc1` (some centres not stated), the results for the “fold change (FC)” value in [4], in series [7] and in [1] were 2.6, 0.9 and 4.1, respectively. Besides, the Activity in series [5] stood at 39%; in series [6], 64%; in series [8] it was 44.7%; in series [9], 20%; in [2], 12.2%; in [3] it was 87%.
In the case of `CCOC(=O)[C@H](C)NP(=O)(OC[C@H]1OC(O)[C@H](NC(C)=O)[C@@H](O)[C@@H]1O)Oc1ccc(OC)cc1` (some centres not stated), the Activity was 76% in [9], -1.9% in [2] and 89% in [3]. Besides, in series [1], the “fold change (FC)” value is reported as 4.4.
Take `COc1ccc(OP(=O)(N[C@@H](CCSC)C(=O)OCc2ccccc2)OC[C@H]2OC(O)[C@H](NC(C)=O)[C@@H](O)[C@@H]2O)cc1` (some centres not stated): the “fold change (FC)” value in series [4] stood at 1.6; in series [1] it was 3.8. Moreover, the Activity came to 62.2% in [8], 49% in series [9], 18% in [2] and 103% in series [3].
Turning to `COc1ccc(OP(=O)(N[C@H](C(=O)OCc2ccccc2)C(C)C)OC[C@H]2OC(O)[C@H](NC(C)=O)[C@@H](O)[C@@H]2O)cc1` (some centres not stated), the “fold change (FC)” value in series [4] is 0.9; in series [7] it was 0.5; in [1], 4. Moreover, the Activity in series [5] is recorded as 40%; in series [6], 85.3%; in series [8] it was 77.6%; in [9] it was 100%; in series [2], 2.5%; in series [3] it was 104%.
On to `COc1ccc(OP(=O)(NC(C)(C)C(=O)OCc2ccccc2)OC[C@H]2OC(O)[C@H](NC(C)=O)[C@@H](O)[C@@H]2O)cc1` (some centres not stated), for which the “fold change (FC)” value amounted to 4.2 in series [4] and 3.4 in [1]. The Activity in series [8] is given as -0.3%; in series [9], 95%; in series [2], -2.2%; in series [3], 99%.
On to `CCCCOC(=O)[C@@H]1CCCN1P(=O)(OC[C@H]1OC(O)[C@H](NC(C)=O)[C@@H](O)[C@@H]1O)Oc1ccc(OC)cc1` (some centres not stated), for which the “fold change (FC)” value in [1] stood at 4.1. The results for the Activity in series [2] and in [3] were -17.5% and 98%, respectively.
Regarding `COc1ccc(OP(=O)(N[C@H](C(=O)OC(C)C)C(C)C)OC[C@H]2OC(O)[C@H](NC(C)=O)[C@@H](O)[C@@H]2O)cc1` (some centres not stated), the “fold change (FC)” value in series [4] amounted to 3.6; in [1], 3.2. Further, the Activity in [8] came out at 12.1%; in [9] it was 56%; in series [2] it was 14%; in series [3], 93%.
Consider `COc1ccc(OP(=O)(NCC(=O)OCc2ccccc2)OC[C@H]2OC(O)[C@H](NC(C)=O)[C@@H](O)[C@@H]2O)cc1` (some centres not stated), for which the “fold change (FC)” value in [4] is listed as 1.2; in series [1] it was 4.2. Moreover, the Activity in series [8] is given as 73.6%; in [9], 100%; in series [2] it was -12.2%; in series [3] it was 99%.
For the molecule `COc1ccc(OP(=O)(N[C@@H](C)C(=O)OCc2ccccc2)OC[C@H]2OC(O)[C@H](NC(C)=O)[C@@H](O)[C@@H]2O)cc1` (some centres not stated), the “fold change (FC)” value in series [4] was determined as 4.2; in series [7] it was 2; in series [1], 4.6. Besides, the Activity is reported as 85% in series [5]; 24.2% in series [6]; 5.6% in series [8]; 81% in [9]; -2.2% in series [2]; 104% in [3].
As to `COc1ccc(OP(=O)(N[C@H](C(=O)OC2CCCCC2)C(C)C)OC[C@H]2OC(O)[C@H](NC(C)=O)[C@@H](O)[C@@H]2O)cc1` (some centres not stated), the Activity in series [9] was 30%; in series [2], -6.3%; in series [3] it was 92%. Moreover, in series [1], the “fold change (FC)” value came out at 4.8.
As for `COc1ccc(OP(=O)(N[C@@H](Cc2ccccc2)C(=O)OCc2ccccc2)OC[C@H]2OC(O)[C@H](NC(C)=O)[C@@H](O)[C@@H]2O)cc1` (some centres not stated), the Activity is reported as 49% in series [5] and 2.3% in [6]. In addition, the “fold change (FC)” value in series [7] was determined as 2.1.
As to `CC(=O)N[C@@H]1[C@@H](O)[C@H](O)[C@@H](CO)O[C@H]1O` [N-ACETYLGLUCOSAMINE], the “fold change (FC)” value in series [4] turned out to be 4.5; in [7] it was 2.9; in series [1], 4.3. In addition, the Activity is given as 61% in series [5]; 9.3% in series [6]; -1% in series [8]; 70% in [9]; 5.4% in [2]; 107% in series [3].
For the molecule `CCOC(=O)CN(C)P(=O)(OC[C@H]1OC(O)[C@H](NC(C)=O)[C@@H](O)[C@@H]1O)Oc1ccc(OC)cc1` (some centres not stated), the Activity in series [9] is 100%; in series [2] it was -16.3%; in series [3], 100%. Also, the “fold change (FC)” value in [1] is recorded as 5.4.
As for `N[C@H]1C(O)O[C@H](CO)[C@@H](O)[C@@H]1O` (some centres not stated) [GLUCOSAMINE], the “fold change (FC)” value in series [4] worked out at 4.7; in series [7], 2; in series [1], 5.1. The Activity in [5] was found to be 56%; in series [6] it was 19%; in series [8], 3.4%; in series [9], 88%; in series [2], 0.8%; in series [3], 106%.
As to `CC[C@H](C)[C@H](NP(=O)(OC[C@H]1OC(O)[C@H](NC(C)=O)[C@@H](O)[C@@H]1O)Oc1ccc(OC)cc1)C(=O)OCc1ccccc1` (some centres not stated), the “fold change (FC)” value is recorded as 1.2 in [4], 0.5 in series [7] and 3.9 in [1]. Also, the Activity is listed as 56% in [5]; 74.6% in series [6]; 70.8% in series [8]; 118% in series [9]; 5.2% in series [2]; 110% in series [3].
For `CCOC(=O)CNP(=O)(OC[C@H]1OC(O)[C@H](NC(C)=O)[C@@H](O)[C@@H]1O)Oc1ccc(OC)cc1` (some centres not stated), the values for the Activity in series [9], in series [2] and in series [3] were 37%, -19.3% and 78%, respectively. The “fold change (FC)” value in series [1] came to 3.6.
Consider `COc1ccc(OP(=O)(N[C@H](C)C(=O)OCc2ccccc2)OC[C@H]2OC(O)[C@H](NC(C)=O)[C@@H](O)[C@@H]2O)cc1` (some centres not stated), for which the “fold change (FC)” value amounted to 2.8 in [4] and 3.4 in series [1]. Besides, the Activity was found to be 31% in series [8], 66% in [9], 24.3% in series [2] and 96% in series [3].
On to `COC(=O)[C@H](C)NP(=O)(OC[C@H]1OC(O)[C@H](NC(C)=O)[C@@H](O)[C@@H]1O)Oc1ccc(OC)cc1` (some centres not stated), for which the Activity was 37% in [9], 15.8% in [2] and 97% in series [3]. Also, in series [1], the “fold change (FC)” value worked out at 3.9.
Consider `COc1ccc(OP(=O)(OC[C@H]2OC(O)[C@H](NC(C)=O)[C@@H](O)[C@@H]2O)N2CCC[C@H]2C(=O)OCc2ccccc2)cc1` (some centres not stated), for which the entries for the “fold change (FC)” value in [4], in series [7] and in series [1] were 4.1, 0.8 and 4, respectively. The Activity in series [5] is recorded as 63%; in [6], 65.6%; in series [8], 2.2%; in [9], 85%; in series [2], -21.9%; in series [3], 78%.
